In ChEMBL document CHEMBL1147538, “Antibacterial activity of glycine betaine analogues: involvement of osmoporters” (Bioorg Med Chem Lett, 2004):

Tests used:
Assay type in all cases: functional, organism-based
Escherichia coli = experiment: Effect (1 mM) on Escherichia coli growth under stressing conditions; Expressed as absorbance (OD) at 570 nm; Control 1.24 nm
Method in brief: (§1)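 Aerobic culture in a defined classic medium (M63, M9, SMM or LAS, chosen per species). Hyperosmotic stress was imposed with NaCl at 0.3–0.5 M final, set by each bacterium's salt tolerance. Each betaine analogue was added at 1 mM. Bacterial yield was read as absorbance at 570 nm and compared with a control culture without analogue.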

Bacillus subtilis = experiment: Effect (1 mM) on Bacillus subtilis growth under stressing conditions; Expressed as absorbance (OD) at 570 nm; Control 3.20 nm; method in brief: as §1
Serratia marcescens = experiment: Effect (1 mM) on Serratia marcescens growth under stressing conditions; Expressed as absorbance (OD) at 570 nm; Control 1.03 nm; method in brief: as §1
Brevibacterium linens = experiment: Effect (1 mM) on Brevibacterium linens growth under stressing conditions; Expressed as absorbance (OD) at 570 nm; Control 1.76 nm
Pseudomonas aeruginosa = experiment: Effect (1 mM) on Pseudomonas aeruginosa growth under stressing conditions; Expressed as absorbance (OD) at 570 nm; Control 1.24 nm
Citrobacter freundii = experiment: Effect (1 mM) on Citrobacter freundii growth under stressing conditions; Expressed as absorbance (OD) at 570 nm; Control 1.09 nm; method in brief: as §1
Acinetobacter baumannii = experiment: Effect (1 mM) on Acinetobacter baumannii growth under stressing conditions; Expressed as absorbance (OD) at 570 nm; Control 1.14 nm; method in brief: as §1
Enterobacter cloacae = experiment: Effect (1 mM) on Enterobacter cloacae growth under stressing conditions; Expressed as absorbance (OD) at 570 nm; Control 1.25 nm; method in brief: as §1
Enterococcus faecalis = experiment: Effect (1 mM) on Enterococcus faecalis growth under stressing conditions; Expressed as absorbance (OD) at 570 nm; Control 1.16 nm
Method in brief: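 Enterococcus was grown aerobically in defined M9 medium made hyperosmotic with NaCl (0.3–0.5 M final, set by tolerance). Each betaine analogue was supplied at 1 mM. Yield was read as OD at 570 nm against an untreated control.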

Sinorhizobium meliloti = experiment: Effect (1 mM) on Sinorhizobium meliloti growth under stressing conditions; Expressed as absorbance (OD) at 570 nm; Control 1.46 nm
Salmonella enterica = experiment: Effect (1 mM) on Salmonella enterica growth under stressing conditions; Expressed as absorbance (OD) at 570 nm; Control 1.23 nm; method in brief: as §1
Klebsiella pneumoniae = experiment: Effect (1 mM) on Klebsiella pneumoniae growth under stressing conditions; Expressed as absorbance (OD) at 570 nm; Control 1.80 nm; method in brief: as §1
Dickeya chrysanthemi = experiment: Effect (1 mM) on Erwinia chrysanthemi growth under stressing conditions; Expressed as absorbance (OD) at 570 nm; Control 1.97 nm; method in brief: as §1
[1] = system: Corynebacterium glutamicum; experiment: Effect (1 mM) on Corynebacterium glutamicum growth under stressing conditions; Expressed as absorbance (OD) at 570 nm; Control 0.87 nm; method in brief: as §1
Aeromonas hydrophila = experiment: Effect (1 mM) on Aeromonas hydrophila growth under stressing conditions; Expressed as absorbance (OD) at 570 nm; Control 1.65 nm; method in brief: as §1

Row | Compound | Absorbance (Escherichia coli) | Absorbance (Bacillus subtilis) | Absorbance (Serratia marcescens) | Absorbance (Brevibacterium linens) | Absorbance (Pseudomonas aeruginosa) | Absorbance (Citrobacter freundii) | Absorbance (Acinetobacter baumannii) | Absorbance (Enterobacter cloacae) | Absorbance (Enterococcus faecalis) | Absorbance (Sinorhizobium meliloti) | Absorbance (Salmonella enterica) | Absorbance (Klebsiella pneumoniae) | Absorbance (Dickeya chrysanthemi) | Absorbance [1] | Absorbance (Aeromonas hydrophila)
1 | C[N+](C)(CC(=O)O)Cc1ccc([N+](=O)[O-])cc1 | 0.09 | 0.18 | 0.07 | 1.74 | 0.16 | 0.03 | 0.19 | 0.24 | 1.23 | 1.85 | 0.07 | 0.23 | 0.06 | 0.33 | 0.06
2 | COc1cccc(C[N+](C)(C)CC(=O)O)c1 | 0.18 | 3.2 | 0.48 | 1.45 | 1.07 | 1.23 | 1.16 | 1.11 | 1.12 | 1.7 | 1.11 | 0.7 | 0.25 | 0.63 | 1.05
3 | C[N+](C)(CC(=O)O)Cc1ccccc1[N+](=O)[O-] | 0.08 | 3.06 | 0.09 | 1.52 | 0.11 | 0.06 | 0.72 | 0.46 | 1.3 | 1.9 | 0.23 | 0.4 | 0.11 | 0.26 | 0.2
4 | C[N+](C)(CC(=O)O)Cc1ccccc1 | 0.12 | 3.2 | 0.21 | 0.88 | 0.06 | 1.32 | 0.93 | 1.05 | 1.24 | 2.3 | 1.24 | 0.46 | 0.22 | 0.43 | 0.16
